Data published in ChEMBL document CHEMBL1667809, “Synthesis and in vitro antibacterial activity of 7-(3-alkoxyimino-5-amino/methylaminopiperidin-1-yl)fluoroquinolone derivatives” (Bioorg Med Chem Lett, 2011).
In brackets after ≈: the same amount, converted by molar mass.

Key:
Staphylococcus aureus [1] = test: Ratio of compound MIC to LVFX MIC for methicillin-sensitive Staphylococcus aureus 10-04; format: functional
Klebsiella pneumoniae = test: Antibacterial activity against Klebsiella pneumoniae 10-1 after 18 to 24 hrs by agar dilution method; format: functional
Method in brief: (§1)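 Agar dilution on Petri dishes, each inoculated with 10⁴ cfu of the strain and incubated at 35 °C for 18–24 h. MIC read as the lowest compound concentration giving no visible growth on the plate.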

Escherichia coli [2] = test: Antibacterial activity against Escherichia coli 10-02 after 18 to 24 hrs by agar dilution method; format: functional; method in brief: as §1
Streptococcus pyogenes = test: Antibacterial activity against Streptococcus hemolyticus 1002 after 18 to 24 hrs by agar dilution method; format: functional; method in brief: as §1
Staphylococcus aureus [3] = test: Ratio of compound MIC to CPFX MIC for methicillin-sensitive Staphylococcus aureus 10-04; format: functional
[4] = Cytotoxicity against african green monkey Vero cells after 24 hrs; format: cell-based; conditions: chlorocebus sabaeus
Method in brief: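 Vero cells exposed to graded compound concentrations for 24 h, then viability assessed; CC₅₀ derived from the viability data.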

[5] = system: Staphylococcus epidermidis; test: Antibacterial activity against methicillin-resistant Staphylococcus epidermidis 10-5 after 18 to 24 hrs by agar dilution method; format: functional
Method in brief: (§2)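 Agar dilution on Petri dishes, each inoculated with 10⁴ cfu. Plates incubated at 35 °C for 18–24 h. MIC taken as the lowest test-compound concentration giving no visible growth on the plate. Reference drugs gemifloxacin, ciprofloxacin and levofloxacin run alongside for comparison.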

Pseudomonas aeruginosa [6] = test: Antibacterial activity against Pseudomonas aeruginosa ATCC 27853 after 18 to 24 hrs by agar dilution method; format: functional; method in brief: as §1
Staphylococcus aureus [7] = test: Antibacterial activity against methicillin-resistant Staphylococcus aureus 10-05 after 18 to 24 hrs by agar dilution method; format: functional; method in brief: as §2
Escherichia coli [8] = test: Antibacterial activity against Escherichia coli ATCC 25922 after 18 to 24 hrs by agar dilution method; format: functional; method in brief: as §1
Staphylococcus aureus [9] = test: Antibacterial activity against methicillin-sensitive Staphylococcus aureus 10-04 after 18 to 24 hrs by agar dilution method; format: functional; method in brief: as §1
Pseudomonas aeruginosa [10] = test: Antibacterial activity against Pseudomonas aeruginosa 10-1 after 18 to 24 hrs by agar dilution method; format: functional; method in brief: as §1
Staphylococcus aureus [11] = test: Ratio of compound MIC to GMFX MIC for methicillin-sensitive Staphylococcus aureus 10-04; format: functional
[12] = system: Staphylococcus epidermidis; test: Ratio of compound MIC to GMFX MIC for methicillin-resistant Staphylococcus epidermidis 10-5; format: functional
[13] = system: Staphylococcus epidermidis; test: Antibacterial activity against methicillin-sensitive Staphylococcus epidermidis 10-4 after 18 to 24 hrs by agar dilution method; format: functional; method in brief: as §1
[14] = system: Staphylococcus epidermidis; test: Ratio of compound MIC to LVFX MIC for methicillin-resistant Staphylococcus epidermidis 10-5; format: functional
Staphylococcus aureus [15] = test: Antibacterial activity against Staphylococcus aureus ATCC 25923 after 18 to 24 hrs by agar dilution method; format: functional; method in brief: as §1
Streptococcus pneumoniae = test: Antibacterial activity against Streptococcus pneumoniae 1001 after 18 to 24 hrs by agar dilution method; format: functional; method in brief: as §1
[16] = system: Staphylococcus epidermidis; test: Ratio of compound MIC to CPFX MIC for methicillin-resistant Staphylococcus epidermidis 10-5; format: functional

| SMILES | Ratio (Staphylococcus aureus [1]) | MIC (Klebsiella pneumoniae) [µg/mL] | MIC (Escherichia coli [2]) [µg/mL] | MIC (Streptococcus pyogenes) [µg/mL] | Ratio (Staphylococcus aureus [3]) | CC50 at 24 h [4] [µM] | MIC [5] [µg/mL] | MIC (Pseudomonas aeruginosa [6]) [µg/mL] | MIC (Staphylococcus aureus [7]) [µg/mL] | MIC (Escherichia coli [8]) [µg/mL] | MIC (Staphylococcus aureus [9]) [µg/mL] | MIC (Pseudomonas aeruginosa [10]) [µg/mL] | Ratio (Staphylococcus aureus [11]) | Ratio [12] | MIC [13] [µg/mL] | Ratio [14] | MIC (Staphylococcus aureus [15]) [µg/mL] | MIC (Streptococcus pneumoniae) [µg/mL] | Ratio [16] |
| --- | --- | --- | --- | --- | --- | --- | --- | --- | --- | --- | --- | --- | --- | --- | --- | --- | --- | --- | --- |
| CCO/N=C1\CC(NC)CN(c2c(F)cc3c(=O)c(C(=O)O)cn(C4CC4)c3c2F)C1 (stereo not drawn) | 4 | > 128 | 0.5 (≈ 1.15 µM) | 128 (≈ 295 µM) | 4 | 1010 | 2 (≈ 4.6 µM) | 128 (≈ 295 µM) | 4 (≈ 9.21 µM) | 0.25 (≈ 0.575 µM) | 0.25 (≈ 0.575 µM) | > 128 | 4 | 2 | 0.5 (≈ 1.15 µM) | 2 | 0.5 (≈ 1.15 µM) | 1 (≈ 2.3 µM) | – |
| CO/N=C1\CC(N)CN(c2c(F)cc3c(=O)c(C(=O)O)cn(C4CC4)c3c2OC(F)F)C1 (stereo not drawn) | – | > 128 | 0.25 (≈ 0.55 µM) | > 128 | – | 667 | 8 (≈ 17.6 µM) | 128 (≈ 282 µM) | 128 (≈ 282 µM) | 0.25 (≈ 0.55 µM) | 8 (≈ 17.6 µM) | > 128 | – | – | 2 (≈ 4.4 µM) | – | 2 (≈ 4.4 µM) | 4 (≈ 8.8 µM) | – |
| CCO/N=C1\CC(N)CN(c2c(F)cc3c(=O)c(C(=O)O)cn(C4CC4)c3c2OC(F)F)C1 (stereo not drawn) | 4 | > 128 | 0.25 (≈ 0.534 µM) | 128 (≈ 273 µM) | 4 | 1520 | 1 (≈ 2.13 µM) | 128 (≈ 273 µM) | 4 (≈ 8.54 µM) | 0.25 (≈ 0.534 µM) | 0.25 (≈ 0.534 µM) | > 128 | 4 | 2 | 0.25 (≈ 0.534 µM) | 2 | 0.5 (≈ 1.07 µM) | 1 (≈ 2.13 µM) | – |
| CO/N=C1\CC(N)CN(c2c(F)cc3c(=O)c(C(=O)O)cn4c3c2OC[C@@H]4C)C1 (stereo partly drawn) | – | 64 (≈ 158 µM) | 0.5 (≈ 1.24 µM) | 64 (≈ 158 µM) | – | 1000 | 8 (≈ 19.8 µM) | 8 (≈ 19.8 µM) | 128 (≈ 317 µM) | 0.25 (≈ 0.618 µM) | 2 (≈ 4.95 µM) | 64 (≈ 158 µM) | – | – | 4 (≈ 9.89 µM) | – | 0.5 (≈ 1.24 µM) | 0.5 (≈ 1.24 µM) | – |
| CCO/N=C1\CC(N)CN(c2c(F)cc3c(=O)c(C(=O)O)cn4c3c2OC[C@@H]4C)C1 (stereo partly drawn) | 4 | 64 (≈ 153 µM) | 0.25 (≈ 0.597 µM) | 8 (≈ 19.1 µM) | 4 | 1240 | 2 (≈ 4.78 µM) | 8 (≈ 19.1 µM) | 4 (≈ 9.56 µM) | 0.25 (≈ 0.597 µM) | 0.5 (≈ 1.19 µM) | 32 (≈ 76.5 µM) | 4 | 4 | 0.5 (≈ 1.19 µM) | 4 | 0.25 (≈ 0.597 µM) | 0.25 (≈ 0.597 µM) | 8 |
| CO/N=C1\CC(N)CN(c2cc3c(cc2F)c(=O)c(C(=O)O)cn3C2CC2)C1 (stereo not drawn) | – | 64 (≈ 165 µM) | 0.25 (≈ 0.644 µM) | 128 (≈ 330 µM) | – | 593 | 16 (≈ 41.2 µM) | 2 (≈ 5.15 µM) | 64 (≈ 165 µM) | 0.25 (≈ 0.644 µM) | 4 (≈ 10.3 µM) | > 128 | – | – | 8 (≈ 20.6 µM) | – | 0.5 (≈ 1.29 µM) | 4 (≈ 10.3 µM) | – |
| CCn1cc(C(=O)O)c(=O)c2cc(F)c(N3C/C(=N/OC)CC(N)C3)c(F)c21 (stereo not drawn) | 4 | > 128 | 0.25 (≈ 0.634 µM) | 128 (≈ 325 µM) | 4 | 913 | 16 (≈ 40.6 µM) | 8 (≈ 20.3 µM) | 32 (≈ 81.1 µM) | 0.25 (≈ 0.634 µM) | 0.25 (≈ 0.634 µM) | > 128 | – | – | 16 (≈ 40.6 µM) | – | 0.25 (≈ 0.634 µM) | 0.5 (≈ 1.27 µM) | – |
| O=C(O)c1cn(C2CC2)c2cc(N3CCNCC3)c(F)cc2c1=O [CIPROFLOXACIN] | – | 32 (≈ 96.6 µM) | – | 64 (≈ 193 µM) | – | – | 16 (≈ 48.3 µM) | 32 (≈ 96.6 µM) | 64 (≈ 193 µM) | – | – | 1 (≈ 3.02 µM) | – | – | 1 (≈ 3.02 µM) | – | 0.25 (≈ 0.754 µM) | 0.03 (≈ 0.0905 µM) | – |
| CO/N=C1\CN(c2nc3c(cc2F)c(=O)c(C(=O)O)cn3C2CC2)CC1CN (stereo not drawn) [GEMIFLOXACIN] | – | 32 (≈ 82.2 µM) | 0.06 (≈ 0.154 µM) | 8 (≈ 20.5 µM) | – | – | 8 (≈ 20.5 µM) | 2 (≈ 5.14 µM) | 4 (≈ 10.3 µM) | 0.015 (≈ 0.0385 µM) | 2 (≈ 5.14 µM) | 1 (≈ 2.57 µM) | – | – | 0.25 (≈ 0.642 µM) | – | 0.008 (≈ 0.0205 µM) | 0.008 (≈ 0.0205 µM) | – |
| C[C@H]1COc2c(N3CCN(C)CC3)c(F)cc3c(=O)c(C(=O)O)cn1c23.C[C@H]1COc2c(N3CCN(C)CC3)c(F)cc3c(=O)c(C(=O)O)cn1c23.O [LEVOFLOXACIN] | – | 32 | – | 32 | – | – | 8 | – | 32 | – | 8 | – | – | – | 2 | – | 0.125 | 0.015 | – |
